Measurements as given in ChEMBL document CHEMBL4368878 (Medchemcomm, 2018).
Activity calls are given as the source filed them. The calls are words filed in the database; no cut-off is given here.

Experiments:
Cannabinoid receptor 1 = Cannabinoid receptor 1 (Homo sapiens, UniProt P21554); assay: Displacement of [3H]CP55940 from recombinant human CB1 receptor expressed in HEK293 cell membranes measured after 90 mins
In short: (§1)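 Membranes from HEK-293 cells stably expressing human recombinant CB1 (Bmax 2.5 pmol/mg protein) or CB2 (Bmax 4.7 pmol/mg protein). [3H]-CP-55,940 was used at 0.14 nM for CB1 (Kd 0.18 nM) and 0.084 nM for CB2 (Kd 0.31 nM), with increasing test concentrations, 90 min at 30 °C. Non-specific binding was set with 10 μM WIN 55212-2. Ki came from IC50 via Cheng–Prusoff; n ≥ 3, mean ± SEM. SI = CB1 Ki / CB2 Ki.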

[1] = biological target: Cannabinoid receptor 1 (CB1) (Homo sapiens, UniProt P21554); assay: Displacement of [3H]CP55940 from recombinant human CB1 receptor expressed in HEK293 cell membranes at 10 uM measured after 90 mins relative to control; settings: probe [3H]CP55940
Sequence of Cannabinoid receptor 1 (CB1) (P21554 whole entry): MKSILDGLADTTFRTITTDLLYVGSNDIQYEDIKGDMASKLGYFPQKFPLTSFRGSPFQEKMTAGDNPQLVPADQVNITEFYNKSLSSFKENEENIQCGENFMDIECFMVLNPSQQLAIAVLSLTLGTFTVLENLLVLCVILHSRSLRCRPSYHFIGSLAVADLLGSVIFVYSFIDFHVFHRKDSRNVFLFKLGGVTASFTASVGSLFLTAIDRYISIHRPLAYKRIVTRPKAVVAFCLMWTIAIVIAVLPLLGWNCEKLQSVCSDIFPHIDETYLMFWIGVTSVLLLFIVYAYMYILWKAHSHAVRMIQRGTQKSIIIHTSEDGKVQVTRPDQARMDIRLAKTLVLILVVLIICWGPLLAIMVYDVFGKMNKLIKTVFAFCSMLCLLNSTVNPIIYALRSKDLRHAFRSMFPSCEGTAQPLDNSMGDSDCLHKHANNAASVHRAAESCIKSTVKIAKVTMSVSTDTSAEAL

Cannabinoid receptor 2 [2] = biological target: T1, Cannabinoid receptor 2 (Homo sapiens, UniProt P34972); assay: Displacement of [3H]CP55940 from recombinant human CB2 receptor expressed in HEK293 cell membranes measured after 90 mins; in short: as §1
T1 sequence (P34972 whole entry): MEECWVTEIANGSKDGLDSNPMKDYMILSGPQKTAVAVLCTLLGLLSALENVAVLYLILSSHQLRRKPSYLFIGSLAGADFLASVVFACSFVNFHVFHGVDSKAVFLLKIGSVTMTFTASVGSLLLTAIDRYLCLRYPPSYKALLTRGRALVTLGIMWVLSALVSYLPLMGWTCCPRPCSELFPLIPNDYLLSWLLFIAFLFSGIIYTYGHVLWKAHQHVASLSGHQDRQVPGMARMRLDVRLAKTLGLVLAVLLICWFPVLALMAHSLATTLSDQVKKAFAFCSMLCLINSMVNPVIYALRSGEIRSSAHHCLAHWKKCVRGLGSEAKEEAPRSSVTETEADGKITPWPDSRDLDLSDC

Cannabinoid receptor 2 [3] = biological target: T1, Cannabinoid receptor 2; assay: Displacement of [3H]CP55940 from recombinant human CB2 receptor expressed in HEK293 cell membranes at 10 uM measured after 90 mins relative to control
Homo sapiens = species on record: Homo sapiens; assay: Selectivity index, ratio of Ki for displacement of [3H]CP55940 from recombinant human CB1 receptor expressed in HEK293 cell membranes to Ki for displacement of [3H]CP55940 from recombinant human CB2 receptor expressed in HEK293 cell membranes; in short: as §1
Cannabinoid receptor 2 [4] = biological target: T1, Cannabinoid receptor 2; assay: Antagonist/inverse agonist activity at recombinant human CB2 receptor expressed in HEK293 cell membranes assessed as increase in NKH-477-induced cAMP accumulation measured after 30 mins by luminescence assay; format: functional, cell-based
Cannabinoid receptor 2 [5] = biological target: T1, Cannabinoid receptor 2; assay: Antagonist/inverse agonist activity at recombinant human CB2 receptor expressed in HEK293 cell membranes assessed as increase in NKH-477-induced cAMP accumulation preincubated followed by CB2 agonist JWH-133 addition and measured after 30 mins by luminescence assay; format: functional, cell-based

Sequence of Cannabinoid receptor 1 (P21554 whole entry): as the sequence (P21554 whole entry) above

Compound | Ki (Cannabinoid receptor 1) [µM] | inhibition at 1.5 h, 10 µM [1] [%] | Ki (Cannabinoid receptor 2 [2]) [µM] | inhibition (Cannabinoid receptor 2 [3]) [%] | Ratio Ki (Homo sapiens) | Activity (Cannabinoid receptor 2 [4]) | Activity (Cannabinoid receptor 2 [5])
CCN(CC)CCn1c(-c2ccc(OC)cc2)nc2cc(C(F)(F)F)ccc21 | > 10 | 1.95 | > 10 | 46.9 | – | – | –
CCCCn1c(Cc2ccc(Cl)c(Cl)c2)nc2cc(C(F)(F)F)ccc21 | 10 | 53.9 | 0.37 | 94.3 | 27 | Active | Active
Clc1ccc2c(c1)nc(Cn1nc3ccccc3n1)n2CC[C@@H]1CCCN2CCCC[C@H]12 | > 10 | 17.6 | > 10 | 10.1 | – | – | –
COc1ccc(Cc2nc3cc(C(F)(F)F)ccc3n2C[C@@H]2CCCN3CCCC[C@H]23)cc1 | > 10 | 5.5 | > 10 | 19.7 | – | – | –
COCCn1c(Cc2ccc(Cl)c(Cl)c2)nc2cc(C(F)(F)F)ccc21 | > 10 | 41.4 | 10 | 53.8 | > 1 | – | –
CCN(CC)CCCn1c(Cc2ccc(OC)cc2)nc2cc(C(F)(F)F)ccc21 | > 10 | 19.2 | > 10 | 16.8 | – | – | –
CCN(CC)CCCn1c(Cn2nc3ccccc3n2)nc2cc(C(C)=O)ccc21 | > 10 | 15 | > 10 | 17.5 | – | – | –
COc1ccc(Cc2nc3cc(C(C)=O)ccc3n2C[C@@H]2CCCN3CCCC[C@H]23)cc1 | > 10 | 47.6 | > 10 | 15.6 | – | – | –
